Activity calls are given as the source filed them. The calls are words filed in the database; no cut-off is given here. Where a SMILES comes first, the peptide text is derived from it. Bridges are numbered along the chain shown (N, C = ends). [ ]: non-standard residue; d: D form. S5 = C=CCCC[C@](C)(N)C(=O)O

Assay [1] can be described thus: Inhibition of EGFP-fused MERS-CoV spike protein mediated cell-cell fusion between viral protein expressing human 293T cells and human HuH7 target cells after 4 hrs by inverted fluorescence microscopic analysis. More on the design: species or system Middle East respiratory syndrome-related coronavirus. In short, it runs like this: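 Huh-7 target cells expressing DPP4 were seeded at 5 × 10^4/well and kept at 37 °C for 5 h. Inhibitors were added, then 293T effector cells co-expressing S protein and EGFP (1 × 10^4/well); 293T/EGFP-only cells served as negative control. After 4 h coculture at 37 °C, fused and unfused cells were counted by fluorescence microscopy.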

Assay [2] is described as follows: Binding affinity to NHR peptide HR1P in pH 7.2 phosphate buffer assessed as formation of alpha-helical complex at 50 uM after 30 mins by CD spectroscopic method. In short, it runs like this: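 Peptides were at 50 µM final in 50 mM PBS, pH 7.2. Equimolar HR1P/peptide mixtures were incubated at 25 °C for 30 min before CD scanning. α-Helicity was taken from [θ]222, where -33,000 deg cm2/dmol = 100% helix.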

A short description of assay [3]: Binding affinity to NHR peptide HR1P in pH 7.2 phosphate buffer assessed as formation of alpha-helical complex at 200 uM after 30 mins by N-PAGE analysis. In short, it runs like this:
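Stapled peptide and HR1P, each 200 µM (in 50 mM PBS or ddH2O), were incubated together at 25 °C for 30 min. Samples in Tris-glycine native sample buffer were run on an 18% Tris-glycine gel (pH 8.3 buffer) at 120 V for 3 h at room temperature and stained with Coomassie blue R250.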

For `CSCC[C@H](NC(=O)[C@H](CCC(=O)O)NC(=O)[C@H](Cc1ccc(O)cc1)NC(=O)[C@@H](NC(=O)[C@H](CC(C)C)NC(=O)[C@H](CC(=O)O)NC(=O)[C@H](CC(C)C)NC(C)=O)[C@@H](C)O)C(=O)N[C@@H](CC(C)C)C(=O)N[C@@H](CO)C(=O)N[C@@H](CC(C)C)C(=O)N[C@@]1(C)CCC/C=C/CCC[C@@](C)(C(=O)N[C@@H](C)C(=O)N[C@@H](CC(C)C)C(=O)N[C@@H](CC(N)=O)C(=O)N[C@@H](CCC(=O)O)C(=O)N[C@@H](CO)C(=O)N[C@@H](Cc2ccc(O)cc2)C(N)=O)NC(=O)[C@H](C(C)C)NC(=O)[C@H](C(C)C)NC(=O)[C@H](CCC(N)=O)NC1=O` (Ac-LDLTYEMLSL[S5]QVV[S5]ALNESY-NH2; staple (E) 11-15), the EC50 in assay [1] was > 50 µM. The result in assay [2] and in assay [3] was inactive.

What is called EC50 is the concentration that produces a half-maximal response.

The values above are taken from ChEMBL document CHEMBL4118106 (J Med Chem, 2018).
